In ChEMBL document CHEMBL1156678, “A new class of analgesic agents toward prostacyclin receptor inhibition: synthesis, biological studies and QSAR analysis of 1-hydroxyl-2-substituted phenyl-4,4,5,5-tetramethylimidazolines” (Eur J Med Chem, 2008) one finds Activity and inhibition data, which are given here for 17 compounds.

For series [1], the system named is Mus musculus. The series is described as follows: Thrombotic toxicity in ICR mouse assessed as tail bleeding time at 1.3 mmol/kg, ip after 60 mins. As to conditions: in vivo, 1 h. It is filed as organism-based. Summed up: (§1)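 Male ICR mice (25 ± 2 g) were kept one day on a 12/12 h light/dark cycle at 21 ± 2 °C. Each received a single i.p. dose of 1.30 mmol/kg in saline/DMSO/Tween-80 (0.2/0.01/0.02 ml), or the solvent only. The restrained mouse had 1 mm cut from the tail before dosing and at 5, 15, 30 and 60 min. Bleeding time (s) is reported as mean ± SD.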

Series [2] can be described thus: Cardiovascular toxicity in rat aorta assessed as inhibition of noradrenaline-induced vasoconstriction at 5 mM relative to control. It is filed as tissue-based. As to conditions: isolated rat aorta. The method, boiled down: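 Rat aortic strips were contracted with noradrenaline, washed, stabilized for 30 min, and contracted again. At peak contraction, compound was added (final 5 × 10^-3 M) or vehicle alone. The relaxant response was recorded as percentage inhibition of the contraction.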

The subject of series [3] is Mus musculus. The series is described as follows: Analgesic activity in ICR mouse assessed as pain threshold variation at 0.13 mmol/kg, ip after 30 mins by tail flick test relative to control. It is filed as functional. Summed up: (§2)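 Male ICR mice (25 ± 2 g), kept on a 12/12 h light/dark cycle at 21 ± 2 °C for one day before use. Each received a single i.p. injection in 0.2 ml saline + 0.01 ml DMSO + 0.02 ml Tween-80. Vehicle-only mice served as controls. Basal tail-flick threshold was measured four times (BPT). Thresholds were then read every 30 min for 150 min. PTV = (post-dose threshold − BPT)/BPT. n = 10, x ± SD.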
On the technique in general: Hot-plate and tail-flick tests time the reaction to a heat stimulus.

Series [4] has as its system Mus musculus. The series is described as follows: Analgesic activity in ICR mouse assessed as pain threshold variation at 0.13 mmol/kg, ip after 60 mins by tail flick test relative to control. It is filed as functional. Summed up: as §2
Series [5] relates to Mus musculus. The series is described as follows: Analgesic activity in ICR mouse assessed as pain threshold variation at 0.13 mmol/kg, ip after 90 mins by tail flick test relative to control. It is filed as functional. Summed up:
as §2

Series [6] concerns Mus musculus. The series is described as follows: Analgesic activity in ICR mouse assessed as pain threshold variation at 0.13 mmol/kg, ip after 120 mins by tail flick test. Format: functional. Summed up: as §2
In series [7] the test system is Mus musculus. Put plainly: Analgesic activity in ICR mouse assessed as pain threshold variation at 0.13 mmol/kg, ip after 150 mins by tail flick test. It is filed as functional. Summed up:
as §2

Series [8] relates to Mus musculus. Put plainly: Thrombotic toxicity in ICR mouse assessed as tail bleeding time at 1.3 mmol/kg, ip after 5 mins. The note with it: in vivo. Format: organism-based. Summed up:
as §1

For series [9], the system named is Mus musculus. The series is described as follows: Thrombotic toxicity in ICR mouse assessed as tail bleeding time at 1.3 mmol/kg, ip after 15 mins. It is filed as organism-based. The note with it: in vivo, 0.25 h. The method, boiled down:
as §1

For series [10], the system named is Mus musculus. Put plainly: Thrombotic toxicity in ICR mouse assessed as tail bleeding time at 1.3 mmol/kg, ip after 30 mins. Format: organism-based. As to conditions: in vivo, 0.5 h. The method, boiled down:
as §1

One may read the inhibition as how much of the control response was suppressed. As to `COc1ccc(C2=NC(C)(C)C(C)(C)N2O)cc1`, the Activity in series [1] worked out at 118 s; in series [3], 64.55%; in series [4] it was 76.13%; in series [5] it was 66.49%; in [6] it was 65.23%; in series [7], 46.74%. Besides, the results for the Activity in [8], in [9] and in series [10] were 119 s, 118 s and 118 s, respectively. Further, in series [2], the inhibition at 5000 µM turned out to be 19.7%.
For `CC1(C)N=C(c2ccccc2O)N(O)C1(C)C`, the Activity in series [1] was 118 s; in series [3], 50.76%; in series [4] it was 49.93%; in [5], 68.27%; in series [6] it was 73.13%; in [7], 67.3%. The results for the Activity in series [8], in series [9] and in [10] were 118 s, 117 s and 119 s, respectively. Further, the inhibition at 5000 µM in series [2] was 22.9%.
For the compound `COc1cc(C2=NC(C)(C)C(C)(C)N2O)ccc1O`, the Activity was found to be 117 s in series [1]; 47.57% in series [3]; 61.52% in [4]; 60.65% in series [5]; 52.21% in series [6]; 40.56% in [7]. Further, the values for the Activity in series [8], in [9] and in series [10] were 119 s, 118 s and 119 s, respectively. For the same compound, the inhibition at 5000 µM in series [2] turned out to be 20.6%.
As to `COc1ccc(C2=NC(C)(C)C(C)(C)N2O)cc1O`, the Activity in series [1] was determined as 119 s; in series [3], 44.33%; in [4], 59.85%; in series [5], 60.71%; in [6], 50.77%; in [7], 41.62%. Further, the Activity in series [8] amounted to 120 s; in series [9], 118 s; in series [10] it was 117 s. The inhibition at 5000 µM in [2] turned out to be 35.1%.
Consider `CC1(C)N=C(c2cccc([N+](=O)[O-])c2)N(O)C1(C)C`, for which the Activity in [1] was determined as 117 s; in [3], 52.76%; in [4], 62.07%; in series [5], 63.46%; in series [6] it was 60.26%; in series [7] it was 70.83%. For the same compound, the Activity in series [8] worked out at 117 s; in series [9], 118 s; in series [10], 119 s. In addition, the inhibition at 5000 µM in [2] turned out to be 31.8%.
As for `CC1(C)N=C(c2ccc(Cl)cc2Cl)N(O)C1(C)C`, the Activity in series [1] is 119 s; in series [3] it was 46.97%; in [4] it was 46.31%; in series [5], 44.1%; in series [6], 46.12%; in series [7] it was 45.99%. Besides, the values for the Activity in [8], in [9] and in [10] were 117 s, 117 s and 119 s, respectively. For the same compound, in series [2], the inhibition at 5000 µM was found to be 15.9%.
Turning to `CC1(C)N=C(c2ccc(Cl)c(Cl)c2)N(O)C1(C)C`, the Activity in series [1] is 117 s; in [3], 20.52%; in series [4] it was 21.43%; in series [5], 41.9%; in series [6] it was 40.17%; in series [7] it was 50.62%. Also, the Activity in series [8], in [9] and in series [10] was 118 s each time. Also, the inhibition at 5000 µM in [2] came out at 22.8%.
Turning to `CC1(C)N=C(c2ccc(O)cc2)N(O)C1(C)C`, the Activity in series [1] turned out to be 119 s; in series [3], 57.6%; in [4], 74.74%; in series [5], 79.8%; in [6], 53.45%; in series [7], 27.62%. Besides, the Activity in series [8] was 116 s; in series [9], 118 s; in series [10] it was 119 s. In addition, the inhibition at 5000 µM in series [2] stood at 13.6%.
Regarding `COc1ccc(C2=NC(C)(C)C(C)(C)N2O)cc1OC`, the Activity amounted to 118 s in series [1]; 50.9% in series [3]; 50.12% in [4]; 54.54% in series [5]; 38.43% in series [6]; 35.37% in series [7]. The figures for the Activity in [8], in [9] and in series [10] were 117 s, 117 s and 118 s, respectively. In addition, the inhibition at 5000 µM in [2] was 17.9%.
As for `CC1(C)N=C(c2cccc(O)c2)N(O)C1(C)C`, the Activity amounted to 119 s in series [1]; 50.69% in series [3]; 59.38% in series [4]; 59.94% in [5]; 77.78% in series [6]; 72.88% in series [7]. In addition, the Activity in series [8] is 117 s; in series [9], 119 s; in series [10], 118 s. Further, the inhibition at 5000 µM in series [2] is 46.3%.
With `CC1(C)N=C(c2ccccc2[N+](=O)[O-])N(O)C1(C)C`, the Activity amounted to 118 s in [1]; 28.95% in series [3]; 45.14% in series [4]; 45.93% in series [5]; 50.91% in [6]; 40.04% in series [7]. Also, the Activity in series [8], in series [9] and in series [10] was 119 s in each case. Also, the inhibition at 5000 µM in series [2] is 30.2%.
As to `CC1(C)N=C(c2ccc3c(c2)OCO3)N(O)C1(C)C`, the Activity is 118 s in [1]; 58.82% in [3]; 68.46% in series [4]; 67.15% in series [5]; 59.77% in series [6]; 60.22% in [7]. The figures for the Activity in [8], in series [9] and in series [10] were 120 s, 119 s and 119 s, respectively. Besides, in series [2], the inhibition at 5000 µM is 21.9%.
Take `COc1ccc(C2=NC(C)(C)C(C)(C)N2O)c(OC)c1`: the Activity is 117 s in series [1]; 52.93% in series [3]; 44.85% in series [4]; 44.96% in [5]; 38.34% in series [6]; 37.89% in series [7]. Besides, the Activity in series [8] amounted to 118 s; in series [9] it was 118 s; in series [10] it was 119 s. Also, the inhibition at 5000 µM in [2] was determined as 23.3%.
`Cc1ccc(C2=NC(C)(C)C(C)(C)N2O)cc1`: the Activity in series [1] was found to be 119 s; in [3], 42.06%; in [4], 55.16%; in [5], 48.82%; in series [6], 39.96%; in [7], 45.41%. Also, the results for the Activity in series [8], in series [9] and in series [10] were 119 s, 118 s and 117 s, respectively. The inhibition at 5000 µM in series [2] was found to be 16.7%.
On to `CN(C)c1ccc(C2=NC(C)(C)C(C)(C)N2O)cc1`, for which the Activity came out at 119 s in series [1]; 34.3% in series [3]; 39.44% in series [4]; 40.17% in [5]; 37.34% in series [6]; 31.27% in series [7]. Besides, the Activity in [8], in series [9] and in [10] was 117 s throughout. In addition, the inhibition at 5000 µM in series [2] came out at 6.63%.
Regarding `CC1(C)N=C(c2ccc([N+](=O)[O-])cc2)N(O)C1(C)C`, the Activity in series [1] was determined as 117 s; in series [3] it was 44.15%; in series [4], 38.32%; in series [5], 36.31%; in series [6], 35.97%; in [7] it was 47.81%. Also, the Activity in [8] amounted to 118 s; in [9] it was 117 s; in series [10], 117 s. Besides, the inhibition at 5000 µM in [2] was 32.7%.
On to `CC1(C)N=C(c2ccccc2)N(O)C1(C)C`, for which the Activity amounted to 117 s in series [1]; 43.67% in series [3]; 37.68% in [4]; 37.07% in [5]; 37.41% in [6]; 35.48% in series [7]. The values for the Activity in [8], in series [9] and in series [10] were 117 s, 119 s and 118 s, respectively. The inhibition at 5000 µM in series [2] came to 22.9%.
